Measured values published in ChEMBL document CHEMBL4819027, “Design, synthesis and biological evaluation of novel 2-(4-(1H-indazol-6-yl)-1H-pyrazol-1-yl)acetamide derivatives as potent VEGFR-2 inhibitors” (Eur J Med Chem, 2021).
Active and inactive are the calls of the source. The calls are words filed in the database; no cut-off is given here.

Key:
[1] = biological target: T1, Vascular endothelial growth factor receptor 2 (Homo sapiens, UniProt P35968); test: Inhibition of VEGFR2-mediated angiogenesis in HUVEC cells assessed as reduction of phosphorylation of VEGFR-2 after 24 hrs by Westernblot analysis relative to control; assay type: cell-based; conditions: dose 1-10 µM
T1 sequence (P35968 whole entry): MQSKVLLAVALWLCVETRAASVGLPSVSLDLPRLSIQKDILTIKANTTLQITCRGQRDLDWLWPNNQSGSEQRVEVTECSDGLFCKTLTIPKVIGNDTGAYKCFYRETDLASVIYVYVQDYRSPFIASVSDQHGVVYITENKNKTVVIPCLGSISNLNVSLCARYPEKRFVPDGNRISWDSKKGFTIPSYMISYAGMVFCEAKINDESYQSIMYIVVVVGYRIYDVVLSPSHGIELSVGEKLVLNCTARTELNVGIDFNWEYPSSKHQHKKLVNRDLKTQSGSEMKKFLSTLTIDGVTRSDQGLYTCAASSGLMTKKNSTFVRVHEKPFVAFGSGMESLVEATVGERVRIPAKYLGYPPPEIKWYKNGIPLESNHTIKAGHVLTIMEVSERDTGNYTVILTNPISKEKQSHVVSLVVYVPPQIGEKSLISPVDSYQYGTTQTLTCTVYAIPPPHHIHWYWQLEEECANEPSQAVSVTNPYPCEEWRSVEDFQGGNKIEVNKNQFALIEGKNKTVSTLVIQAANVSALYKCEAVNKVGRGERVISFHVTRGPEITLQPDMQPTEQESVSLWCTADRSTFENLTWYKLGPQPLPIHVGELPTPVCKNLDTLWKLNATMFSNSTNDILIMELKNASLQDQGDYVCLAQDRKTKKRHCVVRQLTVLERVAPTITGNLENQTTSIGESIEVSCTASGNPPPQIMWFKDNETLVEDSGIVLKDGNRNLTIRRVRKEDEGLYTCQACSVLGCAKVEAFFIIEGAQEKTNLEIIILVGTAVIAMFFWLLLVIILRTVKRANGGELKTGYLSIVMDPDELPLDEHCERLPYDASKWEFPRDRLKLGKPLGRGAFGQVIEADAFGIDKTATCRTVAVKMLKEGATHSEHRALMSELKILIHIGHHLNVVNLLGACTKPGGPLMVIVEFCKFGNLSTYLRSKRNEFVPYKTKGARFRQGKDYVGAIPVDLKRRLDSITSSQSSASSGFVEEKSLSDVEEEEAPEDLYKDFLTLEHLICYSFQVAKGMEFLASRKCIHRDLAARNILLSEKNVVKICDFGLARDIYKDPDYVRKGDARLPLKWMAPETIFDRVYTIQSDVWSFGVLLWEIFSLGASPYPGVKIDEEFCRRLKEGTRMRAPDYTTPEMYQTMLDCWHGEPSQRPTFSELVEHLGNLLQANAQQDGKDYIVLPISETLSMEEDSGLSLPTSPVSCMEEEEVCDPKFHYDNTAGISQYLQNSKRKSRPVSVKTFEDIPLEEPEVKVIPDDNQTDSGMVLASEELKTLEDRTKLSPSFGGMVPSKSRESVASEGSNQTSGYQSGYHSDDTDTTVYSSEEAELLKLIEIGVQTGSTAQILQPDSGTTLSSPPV
How it was run: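 HUVECs seeded at 1.0×10^6 cells/dish in ECM with 1% ECGS, 10% FBS; treated 24 h with test compound (1, 5, 10 µM), 0.1% DMSO vehicle or 10 µM sorafenib. Lysed in RIPA with PMSF and phosphatase inhibitor; 8–12% SDS-PAGE, nitrocellulose, milk block, CST primaries overnight 4 °C, HRP secondaries, ECL; p-VEGFR-2 (Tyr1175) densitometry; at least triplicate.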

HGC-27 [2] = test: Induction of apoptosis in human HGC-27 cells assessed as late apoptotic cells level at 0.1 uM incubated for 24 hrs by propidium iode and annexin V-FITC staining based flow cytometry (reference value: 0.86%); assay type: functional
How it was run: (§1)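 HGC-27 cells (1.0 × 10⁶ per 60 mm dish) were treated 24 h with 0.1% DMSO or compound (0.1, 0.5, 1 μM). Cells were stained with Annexin V-FITC in HEPES/NaCl/CaCl₂ binding buffer (pH 7.4) for 15 min at room temperature, then with PI for 10 min. About 10 000 events were acquired by flow cytometry to give viable, early apoptotic, late apoptotic and necrotic fractions.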

[3] = biological target: T1, Vascular endothelial growth factor receptor 2; test: Inhibition of VEGFR2 in human HGC-27 cells assessed as downregulation of Akt phosphorylation at […] at 0.1 to 1 uM after 24 hrs by Westernblot analysis; assay type: cell-based; conditions: dose 0.1-1 µM
How it was run: (§2)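 HGC-27 cells (1.0 × 10⁶ per 60 mm dish) were treated 24 h with 0.1% DMSO or compound (0.1, 0.5, 1 μM). RIPA lysates with phosphatase inhibitor were quantified by BCA and resolved on 8–12% SDS-PAGE onto nitrocellulose. Blots were probed for p-VEGFR-2 (Tyr1175), p-PI3K (Tyr607), p-AKT (Thr308) and p-mTOR (Ser2448), with ECL detection and densitometry; mean ± SEM.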

HGC-27 [4] = test: Induction of apoptosis in human HGC-27 cells assessed as late apoptotic cells level incubated for 24 hrs by propidium iode and annexin V-FITC staining based flow cytometry; assay type: functional, cell-based; conditions: dose 0.1-1 µM; how it was run: as §1
HUVEC [5] = test: Cytotoxicity against HUVEC cells at 1 to 5 uM after 72 hrs by MTT assay; assay type: cell-based; conditions: human, dose 1-5 µM
How it was run: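 HUVECs grown in ECM with 1% ECGS and 10% FBS were seeded at 5 × 10³ per well and attached 24 h. Cells were exposed to compound at 1, 2.5 and 5 μM for 72 h at 37 °C. Viability was read by MTT: 4 h incubation, DMSO solubilization, absorbance at 490 nm.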

HGC-27 [6] = test: Antimigratory activity against human HGC-27 cells assessed as number of migration cells at 1 uM measured after 24 hrs by transwell migration assay (reference value: 320); assay type: functional
HGC-27 [7] = test: Induction of apoptosis in human HGC-27 cells assessed as early apoptotic cells level incubated for 24 hrs by propidium iode and annexin V-FITC staining based flow cytometry; assay type: functional, cell-based; conditions: dose 0.1-1 µM; how it was run: as §1
HGC-27 [8] = test: Induction of apoptosis in human HGC-27 cells assessed as early apoptotic cells level at 0.5 uM incubated for 24 hrs by propidium iode and annexin V-FITC staining based flow cytometry (reference value: 1.48%); assay type: functional; how it was run: as §1
HGC-27 [9] = test: Induction of apoptosis in human HGC-27 cells assessed as viable cells level at 0.1 uM incubated for 24 hrs by propidium iode and annexin V-FITC staining based flow cytometry (reference value: 96.0%); assay type: functional; how it was run: as §1
HGC-27 [10] = test: Inhibition of colony formation in human HGC-27 cells after 12 days by crystal violet staining based assay; assay type: functional, cell-based; conditions: dose 0.1-1 µM, time 12.0 day
How it was run: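 HGC-27 cells (500/well, 6-well plates) attached 24 h at 37 °C, then kept 12 days in medium with compound (0.1, 0.5, 1 µM), 0.1% DMSO vehicle or 5 µM sorafenib. Washed with cold PBS, methanol-fixed, stained 0.1% crystal violet 30 min; colonies >50 cells photographed and counted.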

HGC-27 [11] = test: Antimigratory activity against human HGC-27 cells assessed as reduction in cell migration measured after 24 hrs by crystal violet staining microscopy based transwell migration assay; assay type: functional; conditions: dose 0.1-1 µM
[12] = biological target: T1, Vascular endothelial growth factor receptor 2; test: Inhibition of VEGFR2 in human HGC-27 cells assessed as reduction in VEGFR-2 phosphorylation after 24 hrs by westernblot analysis; assay type: cell-based; how it was run: as §2
HGC-27 [13] = test: Antiinvasive activity against human HGC-27 cells assessed as reduction in cell invasion at 0.1 to 1 measured after 24 hrs by transwell invasion assay; assay type: functional, cell-based
How it was run: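 Transwell inserts (12 μm pore) were precoated with Matrigel. HGC-27 cells at 5 × 10⁵ cells/mL were placed in the upper well in serum-free medium with compound (0.1, 0.5, 1 μM). The lower chamber held RPMI-1640 with 10% FBS. After 24 h at 37 °C, invaded cells were methanol-fixed and stained with 0.1% crystal violet. Cells were counted in three random fields; three independent experiments, mean ± SD.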

HGC-27 [14] = test: Induction of intracellular ROS generation in human HGC-27cells assessed as increase in fluorescence intensity at 0.5 uM incubated for 24 hrs by DCFH-DA staining-based flow cytometric analysis (reference value: 712); assay type: functional
HGC-27 [15] = test: Induction of apoptosis in human HGC-27 cells assessed as early apoptotic cells level at 1 uM incubated for 24 hrs by propidium iode and annexin V-FITC staining based flow cytometry (reference value: 1.48%); assay type: functional; how it was run: as §1
HT-29 = test: Antiproliferative activity against human HT-29 cells assessed as cell growth inhibition after 72 hrs by MTT assay; assay type: functional, cell-based; conditions: HT-29, 72 h
How it was run: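 Log-phase cells were seeded at 5 × 10³ per well and attached 24 h. HT-29 and GES-1 were grown in DMEM-based medium, A549/HepG2/HGC-27 in RPMI-1640, HUVEC in ECM with ECGS; all media had 10% FBS. Cells were exposed to graded compound concentrations for 72 h at 37 °C. MTT (5 mg/mL stock) was added for 4 h, formazan dissolved in DMSO, and A490 read. IC50 was obtained by nonlinear sigmoidal regression; mean ± S.E. of three experiments.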

HGC-27 [16] = test: Antimigratory activity against human HGC-27 cells assessed as relative closure of scratches at 0.5 uM measured after 24 hrs by scratch wound healing assay relative to control; assay type: functional
How it was run: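 HGC-27 monolayers at 80–90% confluence were serum-starved 12 h, then scratched to give 1 mm lanes. After a PBS wash, cells received complete medium with or without compound (0.1, 0.5, 1 μM). Wounds were imaged at 0, 6 and 24 h. Relative scratch closure was quantified against untreated control; mean ± SD of three experiments.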

HUVEC [17] = test: Antiangiogenic activity against HUVEC cells assessed as reduction in VEGF-induced total branching points at 1 to 10 uM incubated for 12 hrs by matrigel-based assay; assay type: functional, cell-based; conditions: Homo sapiens, dose 1-10 µM
How it was run: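 HUVECs at 4 × 10⁵ cells/mL seeded on Matrigel that had been polymerized 1 h at 37 °C. Cells were stimulated with 20 ng/mL VEGF and treated with compound (1, 2.5, 5 and 10 μM) or 0.1% DMSO vehicle for 12 h at 37 °C. Tubes were imaged by inverted microscopy. Tube length, surface area and branch points were quantified as pixel area.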

`CC(=O)Nc1n[nH]c2cc(-c3cnn(CC(=O)Nc4ccc(C)c(C(F)(F)F)c4)c3)ccc12` was tested, and the inhibition [1] was “Dose-Dependent Effect”, the Activity (HGC-27 [2]) was 2.67% and the inhibition [3] was “Active”. The Activity (HGC-27 [4]) was “Dose-Dependent Effect”, the Activity (HUVEC [5]) was “Non-Toxic” and the Activity (HGC-27 [6]) was 22. For the same compound, the Activity (HGC-27 [7]) was “Dose-Dependent Effect”, the Activity (HGC-27 [8]) was 8.35% and the Activity (HGC-27 [9]) was 90.5%. The inhibition (HGC-27 [10]) was “Dose-Dependent Effect”, the inhibition (HGC-27 [11]) was “Dose-Dependent Effect” and the inhibition [12] was “Dose-Dependent Effect”. For the same compound, the inhibition (HGC-27 [13]) was “Dose-Dependent Effect”, the Flu intensity (HGC-27 [14]) was 945 and the Activity (HGC-27 [15]) was 11.8%. The IC50 (HT-29) was 2.97 µM, the inhibition at 0.5 µM (HGC-27 [16]) was 28% and the Activity (HUVEC [17]) was “Active”.
